In ChEMBL document CHEMBL1144069, “Cytotoxic activities of hypocretenolides from Leontodon hispidus” (J Nat Prod, 1999):
Calls of active or inactive are those of the source. The calls are words filed in the database; no cut-off is given here.

Experiments:
CD34+ cell [1] = assay: Antiproliferative activity against CSF and human recombinant erythropoietin-induced human CD34+ cells proliferation assessed as inhibition of BFU-erythroid formation at 1 uM after 12 days by clonogenic assay; assay type: functional, cell-based
How it was run: (§1)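 Human CD34+ cells were immunomagnetically selected from mononuclear cells, with purity checked by FACS. They were plated at 2 × 10^3 cells/dish in Iscove's 0.8% methylcellulose with 30% FCS. Stimulation used 3 U/mL rhEPO plus 10% agar-stimulated leukocyte-conditioned medium. Final concentrations were 0.25–2.00 µM. Dishes were run in duplicate and repeated once (n = 4). CFU-E and mature BFU-E were scored at 12 days; primitive BFU-E and CFU-GM (>50 cells) at 18 days. IC50 was read graphically.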

A-431 [2] = assay: Cytotoxicity against human A431 cells after 48 hrs by [3H]thymidine incorporation assay; assay type: functional, cell-based
How it was run: (§2)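 Adherent tumor cells (100 µL at 1 × 10^6 cells/mL) were overlaid with 100 µL of medium containing compound in the 0.25–4.00 µM range (0.1% final DMSO). The medium control had no compound. Cells were incubated for 24, 48 or 72 h at 37 °C and 5% CO2, then pulsed 24 h with 3H-thymidine. They were harvested onto glass filters and counted by liquid scintillation. Three wells per point, on three separate days (n = 9). IC50 was taken graphically.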

SW872 [3] = assay: Cytotoxicity against human SW872 cells after 72 hrs by [3H]thymidine incorporation assay; assay type: functional, cell-based
How it was run: (§3)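 Adherent tumour cells at 1 × 10^6 cells/mL (100 µL per well) overlaid with an equal volume of medium carrying test substance across 0.25–4.00 µM. Medium-only controls. Incubated 24, 48 or 72 h at 37 °C, 5% CO2, then pulsed 24 h with 3H-thymidine and harvested onto glass filters for scintillation counting. Final DMSO 0.1%. Triplicate wells, three days (n = 9). IC50 read graphically from each experiment's dose curve.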

ZR-75-1 [4] = assay: Cytotoxicity against human ZR-75-1 cells after 24 hrs by [3H]thymidine incorporation assay; assay type: functional, cell-based; how it was run: as §3
[5] = Antiproliferative activity against CSF and human recombinant erythropoietin-induced human CD34+ cells proliferation assessed as inhibition of BFU-erythroid formation at 0.5 uM after 12 days by clonogenic assay; assay type: functional, CD34+ cell; parameters: scale not given: the % may be the effect or the level left; how it was run: as §1
OVCAR-3 [6] = assay: Cytotoxicity against human OVCAR-3 cells after 24 hrs by [3H]thymidine incorporation assay; assay type: functional, cell-based; how it was run: as §2
A-431 [7] = assay: Cytotoxicity against human A431 cells after 24 hrs by [3H]thymidine incorporation assay; assay type: functional, cell-based; how it was run: as §2
OVCAR-3 [8] = assay: Cytotoxicity against human OVCAR-3 cells after 72 hrs by [3H]thymidine incorporation assay; assay type: functional, cell-based; how it was run: as §2
ZR-75-1 [9] = assay: Cytotoxicity against human ZR-75-1 cells after 72 hrs by [3H]thymidine incorporation assay; assay type: functional, cell-based; how it was run: as §3
A-431 [10] = assay: Cytotoxicity against human A431 cells after 72 hrs by [3H]thymidine incorporation assay; assay type: functional, cell-based; how it was run: as §2
[11] = Cytotoxicity against human SK37 cells after 48 hrs by [3H]thymidine incorporation assay; assay type: functional, cell-based; how it was run: as §2
[12] = Cytotoxicity against human SK37 cells after 24 hrs by [3H]thymidine incorporation assay; assay type: functional, cell-based; how it was run: as §2
HEp-2 [13] = assay: Cytotoxicity against human HEP2 cells after 24 hrs by [3H]thymidine incorporation assay; assay type: functional, cell-based; how it was run: as §2
[14] = Cytotoxicity against human SK MEL28 cells after 72 hrs by [3H]thymidine incorporation assay; assay type: functional, cell-based; settings: SK-MEL-28; how it was run: as §2
MCF7 [15] = assay: Cytotoxicity against human MCF7 cells after 48 hrs by [3H]thymidine incorporation assay; assay type: functional, cell-based; how it was run: as §2
HL-60 = assay: Cytotoxicity against human HL-60 cells after 5 hrs by MTT assay; assay type: functional, cell-based; settings: HL-60, 5 h
How it was run: (§4)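 Leukemic cells at 0.5 × 10^6 cells/mL in RPMI were exposed to 0.01–2.00 µM compound (0.1% final DMSO) at 37 °C and 5% CO2. Viability was measured as MTT formazan, dissolved in DMSO and read at 550 and 630 nm. Three wells per point, on three separate days (n = 9). IC50 was taken graphically from per-experiment dose curves.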

CD34+ cell [16] = assay: Antiproliferative activity against CSF and human recombinant erythropoietin-induced human CD34+ cells proliferation assessed as inhibition of CFU-erythroid formation at 1 uM after 12 days by clonogenic assay; assay type: functional, cell-based; how it was run: as §1
ZR-75-1 [17] = assay: Cytotoxicity against human ZR-75-1 cells after 48 hrs by [3H]thymidine incorporation assay; assay type: functional, cell-based; how it was run: as §3
HEp-2 [18] = assay: Cytotoxicity against human HEP2 cells after 72 hrs by [3H]thymidine incorporation assay; assay type: functional, cell-based; how it was run: as §2
MCF7 [19] = assay: Cytotoxicity against human MCF7 cells after 72 hrs by [3H]thymidine incorporation assay; assay type: functional, cell-based; how it was run: as §2
[20] = Antiproliferative activity against CSF and human recombinant erythropoietin-induced human CD34+ cells proliferation assessed as inhibition of CFU-GM formation at 0.5 uM after 18 days by clonogenic assay; parameters: scale not given: the % may be the effect or the level left
CD34+ cell [21] = assay: Antiproliferative activity against CSF and human recombinant erythropoietin-induced human CD34+ cells proliferation assessed as inhibition of BFU-erythroid formation after 12 days by clonogenic assay; assay type: functional, cell-based; how it was run: as §1
MCF7 [22] = assay: Cytotoxicity against human MCF7 cells after 24 hrs by [3H]thymidine incorporation assay; assay type: functional, cell-based; how it was run: as §2
SW872 [23] = assay: Cytotoxicity against human SW872 cells after 24 hrs by [3H]thymidine incorporation assay; assay type: functional, cell-based; how it was run: as §2
[24] = Cytotoxicity against human SK37 cells after 72 hrs by [3H]thymidine incorporation assay; assay type: functional, cell-based; how it was run: as §2
[25] = Cytotoxicity against human SK MEL28 cells after 48 hrs by [3H]thymidine incorporation assay; assay type: functional, cell-based; settings: SK-MEL-28; how it was run: as §2
[26] = (§5) Antiproliferative activity against CSF and human recombinant erythropoietin-induced human CD34+ cells proliferation assessed as inhibition of CFU-erythroid formation after 12 days by clonogenic assay; assay type: functional, CD34+ cell; how it was run: as §1
CD34+ cell [27] = assay: as §5; assay type: functional; how it was run: as §1
[28] = Cytotoxicity against human SK MEL28 cells after 24 hrs by [3H]thymidine incorporation assay; assay type: functional, cell-based; settings: SK-MEL-28; how it was run: as §2
[29] = Antiproliferative activity against CSF and human recombinant erythropoietin-induced human CD34+ cells proliferation assessed as inhibition of CFU-erythroid formation at 0.5 uM after 12 days by clonogenic assay; assay type: functional, CD34+ cell; parameters: scale not given: the % may be the effect or the level left; how it was run: as §1
OVCAR-3 [30] = assay: Cytotoxicity against human OVCAR-3 cells after 48 hrs by [3H]thymidine incorporation assay; assay type: functional, cell-based; how it was run: as §2
HEp-2 [31] = assay: Cytotoxicity against human HEP2 cells after 48 hrs by [3H]thymidine incorporation assay; assay type: functional, cell-based; how it was run: as §2
SW872 [32] = assay: Cytotoxicity against human SW872 cells after 48 hrs by [3H]thymidine incorporation assay; assay type: functional, cell-based; how it was run: as §2
[33] = Cytotoxicity against human GTB cells after 5 hrs by MTT assay; assay type: functional, cell-based; how it was run: as §4
CD34+ cell [34] = assay: Antiproliferative activity against CSF and human recombinant erythropoietin-induced human CD34+ cells proliferation assessed as inhibition of CFU-GM formation after 18 days by clonogenic assay

| SMILES | IC50 (A-431 [2]) [nM] | IC50 (SW872 [3]) [nM] | IC50 (ZR-75-1 [4]) [nM] | IC50 (OVCAR-3 [6]) [nM] | IC50 (A-431 [7]) [nM] | IC50 (OVCAR-3 [8]) [nM] | IC50 (ZR-75-1 [9]) [nM] | IC50 (A-431 [10]) [nM] | IC50 [11] [nM] | IC50 [12] [nM] | IC50 (HEp-2 [13]) [nM] | IC50 [14] [nM] | IC50 (MCF7 [15]) [nM] | IC50 (HL-60) [nM] | IC50 (ZR-75-1 [17]) [nM] | IC50 (HEp-2 [18]) [nM] | IC50 (MCF7 [19]) [nM] | IC50 (MCF7 [22]) [nM] | IC50 (SW872 [23]) [nM] | IC50 [24] [nM] | other results |
| --- | --- | --- | --- | --- | --- | --- | --- | --- | --- | --- | --- | --- | --- | --- | --- | --- | --- | --- | --- | --- | --- |
| C=C(C(=O)O[C@@H]1[C@@H](O)[C@H](O)[C@@H](OCC2=C3C(=O)C=C(C)[C@@]34C[C@@H](CC2)C(=C)C(=O)O4)O[C@H]1CO)[C@@H]1CCC(CO)=C2C(=O)C=C(C)[C@@]2(O)C1 | 700 | 1400 | 300 | 900 | 700 | 1000 | 500 | 500 | 900 | 1300 | 800 | 400 | 300 | 100 | 300 | 600 | 400 | 500 | 1500 | 700 | Activity (CD34+ cell [1]): Active; Activity [5]: 60%; Activity (CD34+ cell [16]): Active; Activity [20]: 60%; Activity (CD34+ cell [21]): Dose-dependent effect; IC50 [25]: 900 nM; IC100 [26]: 2 µM; Activity (CD34+ cell [27]): Dose-dependent effect; IC50 [28]: 1300 nM; Activity [29]: 60%; IC50 (OVCAR-3 [30]): 1000 nM; IC50 (HEp-2 [31]): 700 nM; IC50 (SW872 [32]): 1400 nM; IC50 [33]: 70 nM; Activity (CD34+ cell [34]): Dose-dependent effect |
| C=C1C(=O)O[C@@H]2C[C@@H](C)[C@@H]3C=CC(=O)[C@@]3(C)[C@@H](O)[C@H]12 [HELENALIN] | 900 | 1200 | 700 | 1400 | 900 | 1700 | 1100 | 800 | 1200 | 1300 | 900 | 500 | 500 | 320 | 800 | 800 | 700 | 800 | 1400 | 700 | IC50 [25]: 900 nM; IC50 [28]: 1300 nM; IC50 (OVCAR-3 [30]): 1600 nM; IC50 (HEp-2 [31]): 900 nM; IC50 (SW872 [32]): 1200 nM; IC50 [33]: 270 nM |
